# Measurements taken from ChEMBL document CHEMBL3593214, “ent-Abietane-Type and Related Seco-/Nor-diterpenoids from the Rare Chloranthaceae Plant Chloranthus sessilifolius and Their Antineuroinflammatory Activities” (J Nat Prod, 2015).
# pIC50: −log10 of the molar value.
# Key:
# [1] = Antineuroinflammatory activity in mouse BV2 cells assessed as inhibition of LPS-stimulated nitric oxide production preincubated for 4 hrs followed by LPS challenge measured after 24 hrs by Griess assay; type: functional, cell-based; settings: BV-2
# Method in brief: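 BV-2 mouse microglia (ATCC) kept in DMEM with 1800 mg/L NaHCO3, 10% FBS and penicillin/streptomycin at 37 °C, 5% CO2. Cells were pretreated 4 h with 3.125–100 μM, then LPS 1 μg/mL for 24 h. Supernatant nitrite was measured by Griess reagent at 540 nm against a NaNO2 standard curve. IC50 is the concentration giving 50% inhibition; mean ± SD of three independent experiments.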
# [2] = Cytotoxicity against mouse BV2 cells assessed as cell viability at 50 uM by MTT assay relative to control; type: cell-based, BV-2; settings: read-out: Activity
# Method in brief: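 MTT colorimetric read-out on BV-2 microglia in DMEM/10% FBS at 37 °C, 5% CO2, after treatment at 50 μM. Viability is expressed as percent of untreated control cells; mean ± SD.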
Structure (SMILES),pIC50 [1],viability at 50 µM [2] [%]
CC(C)[C@]1(O)C=C2C(=O)C=C3C(C)(C)[C@H](O)CC[C@@]3(C)[C@@H]2CC1,< 4.00,–
CC(C)C(=O)CC[C@@H]1C(C=O)=C[C@@H](O)[C@@H]2C(C)(C)[C@H](O)CC[C@@]12C,< 4.00,–
CC1(C)[C@H](O)CC[C@@]2(C)[C@@H]3CC[C@@](O)(C(C)(C)O)C=C3C(=O)C[C@H]12,< 4.00,–
CC(C)[C@@]1(O)C=C2C(=O)C[C@@H]3[C@@](C)(CO)CCC[C@@]3(C)[C@@H]2CC1,5.13,96.8
CC(C)(O)c1ccc2c(c1)CC[C@@H]1C(C)(C)[C@H](O)CC[C@@]21C,4.75,95.4
CC(C)[C@@]1(O)C=C2C(=O)C[C@@H]3C(C)(C)[C@H](O)CC[C@@]3(C)[C@@H]2C[C@H]1O,4.42,98.4
CC(C)(O)c1ccc2c(c1)C(=O)C=C1C(C)(C)[C@H](O)CC[C@]12C,< 4.00,–
CO[C@]1(C(C)C)C=C2C(=O)C[C@@H]3C(C)(C)[C@H](O)CC[C@@]3(C)[C@@H]2CC1,5.08,96.7
CC(C)[C@]1(O)C=C2C(=O)C[C@@H]3C(C)(C)[C@H](O)CC[C@@]3(C)[C@@H]2CC1,< 4.00,–
CC(C)C(=O)CC[C@@H]1CC(=O)C[C@@H]2C(C)(C)[C@H](O)CC[C@@]12C,< 4.00,–
CC1(C)[C@H](O)CC[C@@]2(C)[C@@H]3CCC(=O)C=C3[C@H](O)C[C@H]12,< 4.00,–
CC(C)C(=O)[C@H]1C[C@@H]2C(=CC[C@@H]3C(C)(C)[C@H](O)CC[C@@]23C)[C@H]1O,< 4.00,–
CC(C)c1ccc2c(c1)[C@H](O)C[C@@H]1C(C)(C)[C@H](O)CC[C@@]21C,4.36,94.7
CNC(=N)NCCC[C@H](N)C(=O)O [TILARGININE],4.84,98.5
CC(C)C1=CC(=O)[C@@]2(CC1)OC(=O)C[C@@H]1C(C)(C)[C@H](O)CC[C@]12C,< 4.00,–
CC1(C)[C@H](O)CC[C@@]2(C)[C@@H]3CCC(=O)C=C3[C@@H](O)C[C@H]12,< 4.00,–
CC(C)C(=O)[C@@H]1C[C@@H]2C(=CC[C@@H]3C(C)(C)[C@H](O)CC[C@@]23C)[C@H]1O,< 4.00,–
